In the library only some 2.5% were active in any assay of this set; here they are far more common.
PG9 Ab binder: binders of HIV-1 gp120 antibody PG9, primary screen, biochemical, TR-FRET; hit rate 0.43% among 360,000; TR-FRET gp120-PG9 antibody binding; AID 624416, 2012; inhibition, % at 6.7 µM; in the data active = inhibition above about 8.5%
MC4R antag cAMP: MC4R antagonists of cAMP signaling, primary screen, cell-based, TR-FRET, antagonist arm of biased-ligand search. MC4R-expressing cells, MTII-stimulated cAMP, LANCE TR-FRET. inhibition, % at 6.5 µM. hit rate 0.48% among 360,000. AID 540295, 2011;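 active = inhibition above its plate's cutoff, the mean of tested wells on that plate plus 3 SD, cut at about 29% in these data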
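Material: U2OS-MC4R stable cell line | Reagent: Melanotan II challenge after compound preincubation | Doses: One concentration, 6.5 µM nominal | Incubation: 30-min compound preincubation, 1-h Melanotan II challenge, 1-h detection, room temperature | Signal: TR-FRET cAMP assay | Replicates: One well per compound, no replicates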
NR1D1 modulator: modulators of Rev-erb alpha DNA binding, primary screen, biochemical, FITC-DNA, fluorescence polarization, uHTS. Nuclear receptor subfamily 1 group D member 1 (Homo sapiens), P20393. AID 1259318, 2017. Rev-erbα–FITC-DNA binding, 90 min. hit rate 0.79% among 370,000. activity, % at 10 µM;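 active = activity above about 14%, limit read from the data; passing the limit was not always enough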
MC4R ag barr: MC4R agonists recruiting beta-arrestin, primary screen, cell-based, luminescence, agonist arm of biased-ligand search | activation, % at 8.9 µM | U2OS MC4R beta-arrestin complementation; percent of melanotan II response, DMSO zero | Melanocortin receptor 4 (Homo sapiens), P32245 | hit rate 0.98% among 360,000;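 active = activation above a per-plate cutoff, the mean activation of sample wells on that plate plus 3 SD, cut at about 8% in these data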
NTR1 agonist: agonists of human NTR1, primary screen, imaging, U2OS cells, beta-arrestin-GFP, high content; Neurotensin receptor type 1 (Homo sapiens), P30989; NTR1-U2OS beta-arrestin-GFP spot imaging, agonist mode; activation, % at 20 µM; hit rate 0.17% among 330,000; AID 493036, 2011;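 active = activation at or above 40% of the spot to cytoplasm intensity ratio, with at least 20 cells analyzed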
Target sequence (P30989 whole entry, looked up): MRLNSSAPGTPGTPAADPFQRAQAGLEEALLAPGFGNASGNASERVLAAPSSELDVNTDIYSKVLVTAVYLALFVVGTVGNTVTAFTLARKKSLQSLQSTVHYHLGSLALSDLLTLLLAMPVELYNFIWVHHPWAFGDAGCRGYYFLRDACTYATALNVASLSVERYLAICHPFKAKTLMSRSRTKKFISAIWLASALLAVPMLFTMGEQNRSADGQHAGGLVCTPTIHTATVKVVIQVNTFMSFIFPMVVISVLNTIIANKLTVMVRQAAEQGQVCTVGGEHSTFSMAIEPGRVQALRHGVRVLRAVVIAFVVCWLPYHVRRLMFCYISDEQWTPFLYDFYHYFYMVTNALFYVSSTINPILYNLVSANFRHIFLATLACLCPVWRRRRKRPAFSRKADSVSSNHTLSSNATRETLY
Rev-erbA confirm: modulators of Rev-erb alpha DNA binding, confirmation, biochemical, FITC-DNA, fluorescence polarization, single point. AID 1259319, 2017. 90 min. hit rate 61% among 3,000. activation, % at 25 µM. shares compounds with NR1D1 modulator;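 active = activation at or above a set limit, or at least 3 SD above the negative control mean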
RORg DNA counter: modulation of RORgamma DNA binding, dose response, counter-screen for Rev-erb alpha modulator project, biochemical, fluorescence polarization, FITC-DNA | shares compounds with NR1D1 modulator | purified RORgamma protein-FITC-DNA binding | IC50, µM | hit rate 8% among 910 | AID 1259320, 2017;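 active = Compounds whose fitted half-maximal concentration for disrupting protein-DNA binding is below 10 micromolar; the record names Rev-erb in its text, so the target is in doubt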
Numbers stand for hits; n = inactive; x = no result given.

SMILES	PG9 Ab binder	MC4R antag cAMP	NR1D1 modulator	MC4R ag barr	NTR1 agonist	Rev-erbA confirm	RORg DNA counter
CN1C(=O)C(=Cc2ccc(N3CCOCC3)o2)C(=O)N(C)C1=S	n	n	39.0	n	n	44.2	n
C=CCC1(C(C)CCC)C(=O)N=C(S)NC1=O (stereo not drawn)	x	x	n	x	x	x	x
O=C1NC(=O)C(=Cc2ccc(N3CCOCC3)cc2)C(=O)N1	n	n	n	n	n	x	x
C[C@]12CCC3C(CC[C@H]4C[C@@H](O)CC[C@]34C)[C@H]1C=CC2=O (stereo partly drawn)	n	n	n	n	n	x	x
CCOc1ccc(N2C(=O)NC(=O)/C(=C\c3ccc(N4CCCCC4)o3)C2=O)cc1	n	n	28.9	n	n	32.8	x
CC(C)C(C(=O)NC(C)(C)C)N1C(=O)CN=C(c2ccccc2)c2ccccc21 (stereo not drawn)	x	x	n	x	x	x	x
O=C1CN=C(c2ccccc2Cl)c2cc([N+](=O)[O-])ccc2N1	x	x	n	x	x	x	x
CN1C(=O)/C(=C\c2ccc(N3CCCCC3)o2)C(=O)NC1=S	n	n	109.9	n	n	132.5	n
